In ChEMBL document CHEMBL2396655, “Design, synthesis, and biological evaluation of (E)-N-aryl-2-arylethenesulfonamide analogues as potent and orally bioavailable microtubule-targeted anticancer agents” (J Med Chem, 2013):

How the values were obtained:
[1] = system: K562; assay: Cytotoxicity against human K562 cells after 96 hrs by trypan blue exclusion assay; assay type: functional, cell-based; settings: for IC50: K562, 96 h
Method in brief: (§1)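 Cells were grown in DMEM or RPMI with 10% FBS and plated at 2.5×10⁴ cells/well in 12-well dishes. Compounds were added 24 h later at various concentrations. After 96 h, viable cells were counted by trypan blue exclusion from duplicate wells. Results are the mean of two independent experiments.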

[2] = system: DU-145; assay: Cytotoxicity against human DU145 cells after 96 hrs by trypan blue exclusion assay; assay type: functional, cell-based; settings: for IC50: DU-145, 96 h; method in brief: as §1

For `COc1ccc(NS(=O)(=O)/C=C/c2c(F)c(F)c(F)c(F)c2F)cc1N`, the Activity [1] was “Dose-dependent effect”, the IC50 [1] was 75 µM and the Activity [2] was “Dose-dependent effect”. For the same molecule, the IC50 [2] was 75 µM.
With `COc1cc(OC)c(/C=C/S(=O)(=O)Nc2ccc(OC)c(F)c2)c(OC)c1` the Activity [1] was “Dose-dependent effect”, the IC50 [1] was 0.075 µM and the Activity [2] was “Dose-dependent effect”. It also gave an IC50 [2] of 0.2 µM.
For `COc1ccc(NS(=O)(=O)/C=C/c2c(F)c(F)c(F)c(F)c2F)cc1[N+](=O)[O-]`, the Activity [1] was “Dose-dependent effect”, the IC50 [1] was 100 µM and the Activity [2] was “Dose-dependent effect”. The IC50 [2] was 100 µM.
For `COc1ccc(NS(=O)(=O)/C=C/c2cc(OC)c(OC)c(OC)c2)cc1`, the Activity [1] was “Dose-dependent effect”, the IC50 [1] was 35 µM and the Activity [2] was “Dose-dependent effect”. For the same molecule, the IC50 [2] was 35 µM.
With `COC(=O)C(C)Nc1cc(NS(=O)(=O)/C=C/c2c(OC)cc(OC)cc2OC)ccc1OC` (stereo unspecified) the Activity [1] was “Dose-dependent effect”, the IC50 [1] was 0.3 µM and the Activity [2] was “Dose-dependent effect”. For the same molecule, the IC50 [2] was 0.1 µM.
With `COc1cc(OC)c(/C=C/S(=O)(=O)Nc2ccc(F)c([N+](=O)[O-])c2)c(OC)c1` the Activity [1] was “Dose-dependent effect”, the IC50 [1] was 75 µM and the Activity [2] was “Dose-dependent effect”. The IC50 [2] was 100 µM.
In the case of `COC(=O)C(Nc1cc(NS(=O)(=O)/C=C/c2c(OC)cc(OC)cc2OC)ccc1OC)c1ccc(Cl)cc1` (stereo unspecified), the Activity [1] is reported as “Dose-dependent effect”, the IC50 [1] is reported as 2.5 µM and the Activity [2] is reported as “Dose-dependent effect”. The IC50 [2] was 5 µM.
In the case of `COc1cc(OC)c(/C=C/S(=O)(=O)Nc2cc(N)c(OC)c(N)c2)c(OC)c1`, the Activity [1] is reported as “Dose-dependent effect”, the IC50 [1] is reported as 7.5 µM and the Activity [2] is reported as “Dose-dependent effect”. The IC50 [2] was 2.5 µM.
With `COc1ccc(NS(=O)(=O)/C=C/c2c(F)cc(F)cc2F)cc1` the Activity [1] was “Dose-dependent effect”, the IC50 [1] was 15 µM and the Activity [2] was “Dose-dependent effect”. It also gave an IC50 [2] of 75 µM.
In the case of `COc1ccc(/C=C/S(=O)(=O)Nc2ccc(OC)cc2)cc1`, the Activity [1] is reported as “Dose-dependent effect”, the IC50 [1] is reported as 5 µM and the Activity [2] is reported as “Dose-dependent effect”. It also gave an IC50 [2] of 5 µM.
For `COc1ccc(NS(=O)(=O)/C=C/c2c(OC)cc(OCCCC(=O)O)cc2OC)cc1O`, the Activity [1] was “Dose-dependent effect”, the IC50 [1] was 10 µM and the Activity [2] was “Dose-dependent effect”. The IC50 [2] was 10 µM.
In the case of `COC(=O)CNc1cc(NS(=O)(=O)/C=C/c2c(OC)cc(OC)cc2OC)ccc1OC`, the Activity [1] is reported as “Dose-dependent effect”, the IC50 [1] is reported as 0.35 µM and the Activity [2] is reported as “Dose-dependent effect”. For the same molecule, the IC50 [2] was 0.35 µM.
`COc1cc(OC)c(/C=C/S(=O)(=O)Nc2ccc(OC)c([N+](=O)[O-])c2)c(OC)c1` was tested, and the Activity [1] was “Dose-dependent effect”, the IC50 [1] was 1 µM and the Activity [2] was “Dose-dependent effect”. It also gave an IC50 [2] of 2.5 µM.
`O=S(=O)(/C=C/c1ccccc1)Nc1ccc(Cl)cc1` was tested, and the Activity [1] was “Dose-dependent effect”, the IC50 [1] was 20 µM and the Activity [2] was “Dose-dependent effect”. The IC50 [2] was 20 µM.
With `COc1ccc(NS(=O)(=O)/C=C/c2c(F)c(F)c(F)c(F)c2F)cc1F` the Activity [1] was “Dose-dependent effect”, the IC50 [1] was 10 µM and the Activity [2] was “Dose-dependent effect”. For the same molecule, the IC50 [2] was 10 µM.
For `O=S(=O)(/C=C/c1ccccc1)Nc1ccccc1`, the Activity [1] was “Dose-dependent effect”, the IC50 [1] was 10 µM and the Activity [2] was “Dose-dependent effect”. It also gave an IC50 [2] of 10 µM.
With `COC(=O)C(Nc1cc(NS(=O)(=O)/C=C/c2c(OC)cc(OC)cc2OC)ccc1OC)c1ccc(Br)cc1` (stereo unspecified) the Activity [1] was “Dose-dependent effect”, the IC50 [1] was 1 µM and the Activity [2] was “Dose-dependent effect”. For the same molecule, the IC50 [2] was 7.5 µM.
For `COc1ccc(NS(=O)(=O)/C=C/c2c(OC)cccc2OC)cc1`, the Activity [1] was “Dose-dependent effect”, the IC50 [1] was 5 µM and the Activity [2] was “Dose-dependent effect”. For the same molecule, the IC50 [2] was 0.375 µM.
With `COc1cc(OC)c(/C=C/S(=O)(=O)Nc2cc([N+](=O)[O-])c(OC)c([N+](=O)[O-])c2)c(OC)c1` the Activity [1] was “Dose-dependent effect”, the IC50 [1] was 10 µM and the Activity [2] was “Dose-dependent effect”. The IC50 [2] was 10 µM.
`COc1ccc(NS(=O)(=O)/C=C/c2ccccc2OC)cc1` was tested, and the Activity [1] was “Dose-dependent effect”, the IC50 [1] was 5 µM and the Activity [2] was “Dose-dependent effect”. For the same molecule, the IC50 [2] was 5 µM.
In the case of `COc1cc(OC)c(/C=C/S(=O)(=O)Nc2ccc(F)c(N)c2)c(OC)c1`, the Activity [1] is reported as “Dose-dependent effect”, the IC50 [1] is reported as 5 µM and the Activity [2] is reported as “Dose-dependent effect”. The IC50 [2] was 10 µM.
`COc1ccc(/C=C/S(=O)(=O)Nc2c(F)c(F)c(F)c(F)c2F)cc1[N+](=O)[O-]` was tested, and the Activity [1] was “Dose-dependent effect”, the IC50 [1] was 75 µM and the Activity [2] was “Dose-dependent effect”. The IC50 [2] was 100 µM.
For `COc1ccc(NS(=O)(=O)/C=C/c2cc(OC)c(OC)c(OC)c2)cc1[N+](=O)[O-]`, the Activity [1] was “Dose-dependent effect”, the IC50 [1] was 75 µM and the Activity [2] was “Dose-dependent effect”. The IC50 [2] was 75 µM.
With `COc1ccc(/C=C/S(=O)(=O)Nc2c(OC)cc(OC)cc2OC)cc1` the Activity [1] was “Dose-dependent effect”, the IC50 [1] was 2.5 µM and the Activity [2] was “Dose-dependent effect”. The IC50 [2] was 7.5 µM.
With `COC(=O)C(C)(C)Nc1cc(NS(=O)(=O)/C=C/c2c(OC)cc(OC)cc2OC)ccc1OC` the Activity [1] was “Dose-dependent effect”, the IC50 [1] was 0.3 µM and the Activity [2] was “Dose-dependent effect”. The IC50 [2] was 0.2 µM.
With `O=S(=O)(/C=C/c1c(F)c(F)c(F)c(F)c1F)Nc1c(F)c(F)c(F)c(F)c1F` the Activity [1] was “Dose-dependent effect”, the IC50 [1] was 35 µM and the Activity [2] was “Dose-dependent effect”. It also gave an IC50 [2] of 35 µM.
`COc1ccc(NS(=O)(=O)/C=C/c2c(OC)cc(O)cc2OC)cc1` was tested, and the Activity [1] was “Dose-dependent effect”, the IC50 [1] was 10 µM and the Activity [2] was “Dose-dependent effect”. For the same molecule, the IC50 [2] was 10 µM.
For `COC(=O)C(Nc1cc(NS(=O)(=O)/C=C/c2c(OC)cc(OC)cc2OC)ccc1OC)c1ccccc1` (stereo unspecified), the Activity [1] was “Dose-dependent effect”, the IC50 [1] was 2.5 µM and the Activity [2] was “Dose-dependent effect”. The IC50 [2] was 2.5 µM.
`COc1ccc(NS(=O)(=O)/C=C/c2cc(OC)c(OC)c(OC)c2)cc1N` was tested, and the Activity [1] was “Dose-dependent effect”, the IC50 [1] was 15 µM and the Activity [2] was “Dose-dependent effect”. For the same molecule, the IC50 [2] was 35 µM.
In the case of `COc1cc(OC)c(/C=C/S(=O)(=O)Nc2ccc(OC)c(OC(=O)C(C)(C)C3=C(C)C(=O)C=C(C)C3=O)c2)c(OC)c1`, the Activity [1] is reported as “Dose-dependent effect”, the IC50 [1] is reported as 0.008 µM and the Activity [2] is reported as “Dose-dependent effect”. For the same molecule, the IC50 [2] was 0.009 µM.
`O=S(=O)(/C=C/c1ccc(Br)cc1)Nc1ccc(F)cc1` was tested, and the Activity [1] was “Dose-dependent effect”, the IC50 [1] was 10 µM and the Activity [2] was “Dose-dependent effect”. The IC50 [2] was 10 µM.
`COc1ccc(NS(=O)(=O)/C=C/c2c(OC)cc(OCCCC(=O)O)cc2OC)cc1[N+](=O)[O-]` was tested, and the Activity [1] was “Dose-dependent effect”, the IC50 [1] was 100 µM and the Activity [2] was “Dose-dependent effect”. For the same molecule, the IC50 [2] was 100 µM.
For `COc1ccc(NS(=O)(=O)/C=C/c2c(OC)cc(OCCCC(=O)O)cc2OC)cc1N`, the Activity [1] was “Dose-dependent effect”, the IC50 [1] was 10 µM and the Activity [2] was “Dose-dependent effect”. The IC50 [2] was 10 µM.
With `COc1ccc(/C=C/S(=O)(=O)Nc2ccc(OC)c(F)c2)cc1` the Activity [1] was “Dose-dependent effect”, the IC50 [1] was 1 µM and the Activity [2] was “Dose-dependent effect”. For the same molecule, the IC50 [2] was 5 µM.
